From ChEMBL document CHEMBL1126609, “5-HT3 receptor antagonists. 2. 4-Hydroxy-3-quinolinecarboxylic acid derivatives” (J Med Chem, 1993)

How the values were obtained:
[1] = molecular target: Serotonin 3 (5-HT3) receptor (Rattus norvegicus) (UniProt P35563+Q9JJ16); test: In vivo inhibitory concentration after 5 minutes against 5-hydroxytryptamine 3 receptor induced bradycardia [bezold-jarisch (B-J) reflex test] in rat by intravenous administration; assay type: functional, organism-based
Summary of the method: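 Compounds given iv. The 5-HT-induced bradycardia (Bezold–Jarisch reflex) was measured at 5 min. ED50 is the dose reducing the bradycardia by 50%, from four determinations.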

[2] = molecular target: T1, Serotonin 3 (5-HT3) receptor (Rattus norvegicus, UniProt P35563+Q9JJ16); test: Binding affinity against radioligand [3H]quipazine labeled 5-hydroxytryptamine 3 receptor sites in neuroblastoma-glioma (NG108-15) cells.
T1 sequence (P35563 whole entry): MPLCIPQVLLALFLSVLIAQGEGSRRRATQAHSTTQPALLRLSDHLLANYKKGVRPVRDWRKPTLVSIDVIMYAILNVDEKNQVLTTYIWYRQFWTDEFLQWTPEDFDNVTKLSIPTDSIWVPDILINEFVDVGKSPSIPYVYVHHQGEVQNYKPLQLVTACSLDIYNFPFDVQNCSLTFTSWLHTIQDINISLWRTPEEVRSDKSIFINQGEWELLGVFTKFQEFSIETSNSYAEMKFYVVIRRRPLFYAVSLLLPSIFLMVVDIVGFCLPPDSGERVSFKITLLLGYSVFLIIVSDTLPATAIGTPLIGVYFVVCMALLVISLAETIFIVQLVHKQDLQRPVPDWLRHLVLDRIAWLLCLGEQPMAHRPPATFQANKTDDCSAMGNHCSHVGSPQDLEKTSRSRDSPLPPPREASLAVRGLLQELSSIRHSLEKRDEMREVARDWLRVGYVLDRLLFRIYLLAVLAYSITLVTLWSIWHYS
T1 sequence (Q9JJ16 whole entry): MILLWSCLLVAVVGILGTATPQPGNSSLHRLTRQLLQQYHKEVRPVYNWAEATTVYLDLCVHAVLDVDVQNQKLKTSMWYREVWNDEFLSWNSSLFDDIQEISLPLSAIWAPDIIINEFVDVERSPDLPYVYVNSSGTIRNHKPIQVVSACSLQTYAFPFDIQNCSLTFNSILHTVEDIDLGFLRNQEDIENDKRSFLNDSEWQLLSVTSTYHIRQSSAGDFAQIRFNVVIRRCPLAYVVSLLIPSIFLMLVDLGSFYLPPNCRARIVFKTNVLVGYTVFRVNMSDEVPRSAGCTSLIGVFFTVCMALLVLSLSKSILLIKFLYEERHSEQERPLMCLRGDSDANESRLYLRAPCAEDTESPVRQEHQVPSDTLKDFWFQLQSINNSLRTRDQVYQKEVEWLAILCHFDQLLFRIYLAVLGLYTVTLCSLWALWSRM

Canis familiaris [3] = test: Mean percentage reduction due to cisplatin-induced emetic episodes in dog after an intravenous administration of 0.01 mg/kg of drug; assay type: functional, Canis lupus familiaris
Summary of the method: (§1)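 Adult male fasted beagles (9–15 kg) received drug 30 min (iv) or 60 min (po) before cisplatin 3 mg/kg iv, dissolved by sonication in saline. Dogs were then observed 6 h, with emesis defined as productive regurgitation. Episode counts and latency were compared with controls (n = 7), using 2–4 dogs per dose. Dogs that never vomited were assigned 360 min latency.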

Canis familiaris [4] = test: Mean percentage reduction due to cisplatin-induced emetic episodes in dog after an intravenous administration of 0.03 mg/kg of drug; assay type: functional, Canis lupus familiaris; summary of the method: as §1
Canis familiaris [5] = test: Mean percentage reduction due to cisplatin-induced emetic episodes in dog after an intravenous administration of 0.1 mg/kg of drug; assay type: functional, Canis lupus familiaris
Summary of the method: (§2)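 Adult male fasted beagle dogs (9-15 kg) received test drug iv 30 min before cisplatin (3 mg/kg, iv, in saline) and were monitored for 6 h. Episodes were counted as productive regurgitation of stomach contents. Percent reduction is versus the control group (n = 7); n = 2-4 dogs per dose.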

Canis familiaris [6] = test: Mean percentage reduction due to cisplatin-induced emetic episodes in dog after an intravenous administration of 0.3 mg/kg of drug; assay type: functional, Canis lupus familiaris; summary of the method: as §2
Canis familiaris [7] = test: Mean percentage reduction due to cisplatin-induced emetic episodes in dog after an peroral administration of 0.1 mg/kg of drug; assay type: functional, Canis lupus familiaris; conditions: route oral; summary of the method: as §1
Canis familiaris [8] = test: Mean percentage increase emetic latency in dog after an intravenous administration of 0.01 mg/kg of drug; assay type: functional, Canis lupus familiaris; summary of the method: as §1
Canis familiaris [9] = test: Mean percentage increase emetic latency in dog after an intravenous administration of 0.03 mg/kg of drug; assay type: functional, Canis lupus familiaris; summary of the method: as §1
Canis familiaris [10] = test: Mean percentage increase emetic latency in dog after an intravenous administration of 0.1 mg/kg of drug; assay type: functional, Canis lupus familiaris
Summary of the method: (§3)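 Adult male fasted beagle dogs (9-15 kg), fed on the day of the experiment; test drug given iv 30 min before cisplatin (3 mg/kg, iv, dissolved by sonication in saline). Dogs were monitored for 6 h. Emesis was defined as productive regurgitation of stomach contents.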

Canis familiaris [11] = test: Mean percentage increase emetic latency in dog after an intravenous administration of 0.3 mg/kg of drug (when dogs did not vomit,360min); assay type: functional, Canis lupus familiaris; summary of the method: as §1
Canis familiaris [12] = test: Mean percentage increase emetic latency in dog after an peroral administration of 0.1 mg/kg of drug; assay type: functional, Canis lupus familiaris; conditions: route oral; summary of the method: as §1
Canis familiaris [13] = test: Mean percentage increase emetic latency in dog after an peroral administration of 1.0 mg/kg of drug; assay type: functional, Canis lupus familiaris; conditions: route oral; summary of the method: as §1
Canis familiaris [14] = test: Mean percentage reduction due to cisplatin-induced emetic episodes in dog after an peroral administration of 1.0 mg/kg of drug; assay type: functional, Canis lupus familiaris; conditions: route oral; summary of the method: as §1
Canis familiaris [15] = test: Mean percentage increase emetic latency in dog after an intravenous administration of 0.3 mg/kg of drug; assay type: functional, Canis lupus familiaris; summary of the method: as §3
Canis familiaris [16] = test: Mean percentage increase emetic latency in dog after an intravenous administration of 1 mg/kg of drug (when dogs did not vomit, 360 min); assay type: functional, Canis lupus familiaris; summary of the method: as §3
Canis familiaris [17] = test: Mean percentage reduction due to cisplatin-induced emetic episodes in dog after an intravenous administration of 1 mg/kg of drug; assay type: functional, Canis lupus familiaris; summary of the method: as §2

Compound	ED50 [1] [mg/kg]	Ki [2] [nM]	other results
CN1C2CCC1CC(NC(=O)c1c(O)c3ccccc3n(-c3ccccc3)c1=O)C2 (stereo not drawn)	0.073	1.4	
CN1C2CCCC1CC(NC(=O)c1nn(C)c3ccccc13)C2 (stereo not drawn)	0.019		
CCCCn1c(=O)c(C(=O)NC2CC3CCC(C2)N3C)c(O)c2cccnc21 (stereo not drawn)	> 0.1	6.4	
CN1C2CCC1CC(NC(=O)c1c(O)c3cccnc3n(-c3ccccc3)c1=O)C2 (stereo not drawn)		14	
Cc1nc2ccccc2c(O)c1C(=O)NC1CC2CCC(C1)N2C (stereo not drawn)	0.015	7.2	
Cc1ccc2c(O)c(C(=O)OC3CC4CCC(C3)N4C)cnc2n1 (stereo not drawn)		> 100	
CN1C2CCC1CC(NC(=O)c1cnc3ccccc3c1O)C2 (stereo in doubt; 6h)		100	
O=C(NC1CCN2CCCC1C2)c1cnc2ccccc2c1O (stereo not drawn)		18	
CN1C2CCC1CC(NC(=O)c1cnc3ccccc3c1N)C2 (stereo not drawn)		> 100	
CCCCn1c(=O)c(C(=O)OC2CC3CCC(C2)N3C)c(O)c2cccnc21 (stereo not drawn)		> 100	
Cc1ccc2c(O)c(C(=O)NC3CC4CCC(C3)N4C)cnc2n1 (stereo not drawn)		> 100	
CN1C2CCC1CC(OC(=O)c1c(O)c3cccnc3n(-c3ccccc3)c1=O)C2 (stereo not drawn)		> 100	
CN1C2CCC1CC(NC(=O)c1c(O)c3ccccc3[nH]c1=O)C2 (stereo not drawn)		7.6	
CN1C2CCC1CC(OC(=O)c1cnc3ccccc3c1)C2 (stereo not drawn)	0.37	66.9	
CCCCn1c(=O)c(C(=O)NC2CC3CCC(C2)N3C)c(O)c2ccccc21 (stereo not drawn)	0.29	0.48	
CN1C2CCCC1CC(NC(=O)c1cnc3ccccc3c1O)C2 (stereo not drawn)		30	
CN1C2CCC1CC(NC(=O)c1cnc3ccccc3c1)C2 (stereo not drawn)		> 100	
CN1C2CCC1CC(NC(=O)c1cnc3ccccc3c1O)C2 (stereo in doubt; 6f)		1.5	Reduction (Canis familiaris [3]): 44%; Reduction (Canis familiaris [4]): 54%; Reduction (Canis familiaris [5]): 80%; Reduction (Canis familiaris [6]): 100%; Reduction (Canis familiaris [7]): 64%; Increase (Canis familiaris [8]): 14%; Increase (Canis familiaris [9]): 23%; Increase (Canis familiaris [10]): 116%; Increase (Canis familiaris [11]): >284%; Increase (Canis familiaris [12]): 32%; Increase (Canis familiaris [13]): 142%; Increase (Canis familiaris [14]): 88%
Cc1nc2ccccc2c(O)c1C(=O)OC1CC2CCC(C1)N2C (stereo not drawn)		58	
CN1C2CCC1CC(OC(=O)c1cnc3ccccc3c1O)C2 (stereo not drawn)	0.0017	6.1	
CCCCn1c(=O)c(C(=O)OC2CC3CCC(C2)N3C)c(O)c2ccccc21 (stereo not drawn)		> 100	
Cc1nccn1CC1CCc2c(c3ccccc3n2C)C1=O (stereo not drawn) [ONDANSETRON]	0.021		Reduction (Canis familiaris [5]): 18%; Reduction (Canis familiaris [6]): 61%; Increase (Canis familiaris [15]): 115%; Increase (Canis familiaris [16]): >284%; Increase (Canis familiaris [10]): 33%; Reduction (Canis familiaris [17]): 100%
CN1C2CCC1CC(NC(=O)c1c(O)nc3ccccc3c1O)C2 (stereo not drawn)	0.22		
CN1C2CCC1CC(NC(=O)c1cnc3ccccc3c1Cl)C2 (stereo not drawn)		85	
